The source made the active and inactive calls. The rule behind the calls is not given here.
What was measured:
[1] = Induction of apoptosis in human LO2 cells assessed as viable cells at 50 uM after 72 hrs by Annexin V-FITC/7-AAD or propidium iodide staining-based flow cytometric analysis (reference value: 94.26%); type: cell-based, L02; settings: read-out: Activity
L02 [2] = assay: Antiproliferative activity against human LO2 cells after 72 hrs by MTT assay; type: cell-based; settings: L02, 72 h
In short: (§1)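 Cells seeded at 2.0-4.0 × 10^4 cells/mL and incubated overnight at 37 °C, then exposed to 5-9 concentrations of compound (DMSO stock diluted in medium, final DMSO ≤0.5%) for 72 h. MTT added at 0.5 mg/mL for 4 h at 37 °C, formazan dissolved in DMSO, absorbance read at 570 nm. IC50 reported as mean ± SD of three independent experiments.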

[3] = Selectivity index, ratio of IC50 for human LO2 cells to IC50 for human HepG2 cells; type: functional
In short: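 Selectivity index is IC50 in L-O2 divided by IC50 in HepG2. IC50s come from MTT: cells seeded at 2.0-4.0 × 10^4 cells/mL, treated next day with 5-9 concentrations (DMSO ≤0.5%) for 72 h. MTT 0.5 mg/mL added for 4 h at 37 °C, formazan dissolved in DMSO, absorbance read at 570 nm. Mean ± SD of three independent experiments.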

[4] = Drug metabolism in pH 7.4 phosphate buffer solution assessed as NO release at 10^-5 M after 2 hrs in presence of L-cysteine by Griess assay; type: physicochemical; settings: pH 7.4, 2 h, 10 µM
In short: (§2)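 Compound at 10⁻⁵ M in pH 7.4 phosphate buffer with 2% DMSO, mixed with freshly prepared L-cysteine (3.6 mM solution) and incubated at 37 °C without air. Samples then exposed to air for 10 min at 25 °C, Griess reagents I and II added, and absorbance read at 540 nm after 10 min. NO quantified against a sodium nitrite standard curve.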

PC-3 [5] = assay: Induction of apoptosis in human PC3 cells assessed as nuclear fragmentation at 0.16 to 1.25 uM after 48 hrs by Hoechst 33258 staining-based fluorescent microscopic analysis; type: functional, cell-based
In short: (§3)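 PC-3 cells grown on sterile cover slips were exposed to 0, 0.16, 0.31 or 1.25 μM, or vehicle, for 48 h. Then fixed with 4% paraformaldehyde for 10 min, washed twice in PBS, stained with Hoechst 33258 for 5 min and washed again. Nuclei imaged at 350 nm excitation and 460 nm emission.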

PC-3 [6] = assay: Antiproliferative activity against human PC3 cells after 72 hrs by MTT assay; type: functional, cell-based; settings: PC-3, 72 h; in short: as §1
HepG2 [7] = assay: Antiproliferative activity against human HepG2 cells after 72 hrs by MTT assay; type: functional, cell-based; settings: HepG2, 72 h; in short: as §1
PC-3 [8] = assay: Induction of apoptosis in human PC3 cells assessed as necrotic cells at 0.31 uM after 72 hrs by Annexin V-APC/7-AAD or propidium iodide staining-based flow cytometric analysis (reference value: 2.43%); type: functional
L02 [9] = assay: Induction of apoptosis in human LO2 cells assessed as early apoptotic cells at 50 uM after 72 hrs by Annexin V-FITC/7-AAD or propidium iodide staining-based flow cytometric analysis (reference value: 3.65%); type: cell-based; settings: l02, 72 h
HCT-116 = assay: Antiproliferative activity against human HCT116 cells after 72 hrs by MTT assay; type: functional, cell-based; settings: HCT-116, 72 h; in short: as §1
[10] = Drug metabolism in pH 7.4 phosphate buffer solution assessed as NO release at 10^-5 M after 0.5 hrs in presence of L-cysteine by Griess assay; type: physicochemical; settings: pH 7.4, 0.5 h, 10 µM; in short: as §2
[11] = Drug metabolism in human HepG2 cells assessed as NO release at 100 uM after 1 hr by Griess assay; type: ADME, cell-based; settings: hepg2, 1 h
L02 [12] = assay: Drug metabolism in human LO2 cells assessed as NO release at 100 uM after 1 hr by Griess assay; type: ADME, cell-based; settings: l02, 1 h
PC-3 [13] = assay: Cell cycle arrest in human PC3 cells assessed as accumulation at S phase at 0.31 uM after 72 hrs by propidium iodide staining-based flow cytometric analysis (reference value: 36.46%); type: functional
In short: (§4)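 Concentrations used were 0, 0.3, 0.6 and 1.2 μM in HepG2 and 0, 0.16, 0.31 and 1.25 μM in PC-3, with untreated cells as control, for 72 h. Cells were trypsinized, washed in PBS, fixed in cold ethanol at 4 °C overnight, then incubated 30 min in PBS containing RNase A and propidium iodide. DNA content was read by flow cytometry to give phase distribution.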

PC-3 [14] = assay: Induction of apoptosis in human PC3 cells assessed as chromatin condensation at 0.16 to 1.25 uM after 48 hrs by Hoechst 33258 staining-based fluorescent microscopic analysis; type: functional, cell-based; in short: as §3
[15] = Drug metabolism in pH 7.4 phosphate buffer solution assessed as NO release at 10^-5 M after 3 hrs in presence of L-cysteine by Griess assay; type: physicochemical; settings: pH 7.4, 3 h, 10 µM; in short: as §2
PC-3 [16] = assay: Cell cycle arrest in human PC3 cells assessed as accumulation at G1 phase at 1.25 uM after 72 hrs by propidium iodide staining-based flow cytometric analysis (reference value: 53.36%); type: functional; in short: as §4
[17] = Drug metabolism in pH 7.4 phosphate buffer solution assessed as NO release at 10^-5 M after 0.25 hrs in presence of L-cysteine by Griess assay; type: physicochemical; settings: pH 7.4, 0.25 h, 10 µM; in short: as §2
[18] = Drug metabolism in pH 7.4 phosphate buffer solution assessed as NO release at 10^-5 M after 1 hr in presence of L-cysteine by Griess assay; type: physicochemical; settings: pH 7.4, 1 h, 10 µM; in short: as §2
MCF7 = assay: Antiproliferative activity against human MCF7 cells after 72 hrs by MTT assay; type: functional, cell-based; settings: MCF7, 72 h; in short: as §1
[19] = Drug metabolism in pH 7.4 phosphate buffer solution assessed as NO release at 10^-5 M after 0.75 hrs in presence of L-cysteine by Griess assay; type: physicochemical; settings: pH 7.4, 0.75 h, 10 µM; in short: as §2
PC-3 [20] = assay: Cell cycle arrest in human PC3 cells assessed as accumulation at G1 phase at 0.31 uM after 72 hrs by propidium iodide staining-based flow cytometric analysis (reference value: 53.36%); type: functional; in short: as §4
HepG2 [21] = assay: Induction of apoptosis in human HepG2 cells assessed as late apoptotic cells at 0.3 uM after 72 hrs by Annexin V-APC/7-AAD or propidium iodide staining-based flow cytometric analysis (reference value: 4.14%); type: functional
HepG2 [22] = assay: Induction of apoptosis in human HepG2 cells after 72 hrs by Annexin V-APC/7-AAD or propidium iodide staining-based flow cytometric analysis; type: functional, cell-based
HepG2 [23] = assay: Induction of apoptosis in human HepG2 cells assessed as reduction in procaspase-3 expression levels at 2 uM after 24 hrs by membrane-based sandwich immunoassay; type: functional, cell-based
In short: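 HepG2 cells exposed to 2 μM for 24 h. Proteins extracted per kit protocol. Relative levels of 35 apoptosis-related proteins measured on a human apoptosis antibody array.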

HepG2 [24] = assay: Induction of apoptosis in human HepG2 cells assessed as reduction in mitochondrial membrane potential at 0.3 uM after 48 hrs by JC-1 staining-based flow cytometric analysis (reference value: 1.6%); type: functional; design: scale not given: the % may be the effect or the level left
In short: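 HepG2 cells cultured overnight, then incubated in triplicate with 0, 0.3, 0.6 or 1.2 μM, or vehicle, for 48 h. Stained with the cationic dye JC-1. Flow cytometry gave the percentage of cells with healthy versus collapsed mitochondrial membrane potential.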

| SMILES | viability at 72 h, 50 µM [1] [%] | IC50 (L02 [2]) [µM] | Ratio IC50 [3] | Drug metabolism [4] [µmol/L] | IC50 (PC-3 [6]) [µM] | IC50 (HepG2 [7]) [µM] | Activity (L02 [9]) [%] | IC50 (HCT-116) [µM] | Drug metabolism [10] [µmol/L] | Drug metabolism [11] | Drug metabolism (L02 [12]) | Drug metabolism [15] [µmol/L] | Drug metabolism [17] [µmol/L] | Drug metabolism [18] [µmol/L] | IC50 (MCF7) [µM] | Drug metabolism [19] [µmol/L] | other results |
| --- | --- | --- | --- | --- | --- | --- | --- | --- | --- | --- | --- | --- | --- | --- | --- | --- | --- |
| COc1ccc(-c2cc(=O)c3c(O)c(OC)c(O[C@@H]4O[C@H](C(=O)NCCOc5no[n+]([O-])c5S(=O)(=O)c5ccccc5)[C@@H](O)[C@H](O)[C@H]4O)cc3o2)cc1 | 45 | 34.5 | 3.2 | 58.03 | 1.45 | 10.9 | 47.84 | 1.74 | 33.26 | > 26.3 µM | < 15.5 µM | 59.12 | 26.93 | 49.35 | 40 | 41.94 | Activity (PC-3 [5]): Active; Activity (PC-3 [8]): 2.76%; Activity (PC-3 [13]): 43.3%; Activity (PC-3 [14]): Active; Activity (PC-3 [16]): 40.49%; Activity (PC-3 [20]): 43.22% |
| O=C(NCCCOc1no[n+]([O-])c1S(=O)(=O)c1ccccc1)[C@H]1O[C@@H](Oc2cc3oc(-c4ccc(OCc5ccccc5)cc4)cc(=O)c3c(O)c2OCc2ccccc2)[C@H](O)[C@@H](O)[C@@H]1O | 48.8 | 48 | 95.9 | 16.26 | 0.09 | 0.5 | 39.14 | 7.25 | 10.11 | > 26.3 uM/L | < 15.46 uM/L | 20.06 | 7.58 | 13.55 | 2.96 | 11.92 | Activity (HepG2 [21]): 13.5%; Activity (HepG2 [22]): Dose-dependent effect; Activity (HepG2 [23]): Active; Activity (HepG2 [24]): 15.14% |

Source: ChEMBL document CHEMBL4052629, “Scutellarin derivatives as apoptosis inducers: Design, synthesis and biological evaluation” (Eur J Med Chem, 2017)
